# Test results: ChEMBL document CHEMBL1133188, “Discovery of novel, potent, and selective small-molecule CCR5 antagonists as anti-HIV-1 agents: synthesis and biological evaluation of anilide derivatives with a quaternary ammonium moiety” (J Med Chem, 2000)
# Tests used:
# [1] = target: C-C chemokine receptor type 5 (Homo sapiens, UniProt P51681); experiment: Inhibitory effect on Chemokine binding to C-C chemokine receptor type 5 using [125I]RANTES
# Procedure, shortened: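 CHO/CCR5 cells (5 × 10⁴ cells/100 μL) cultured 24 h at 37 °C, then medium replaced with Ham's F-12 binding buffer containing 20 mM Hepes and 0.5% BSA, pH 7.2. Binding with [125I]RANTES (2000 Ci/mmol) plus graded compound concentrations, room temperature, 40 min. Free ligand removed by washing with cold PBS; cell-bound radioactivity counted. IC50 = 50% inhibition of binding; means of duplicate separate experiments (one compound triplicate).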
# [2] = target: T1, C-C chemokine receptor type 3 (Homo sapiens, UniProt P51677); experiment: Inhibitory effect on the binding of [125I]- eotaxin to C-C chemokine receptor type 3- expressing CHO cells; format: cell-based
# T1 sequence (P51677 whole entry): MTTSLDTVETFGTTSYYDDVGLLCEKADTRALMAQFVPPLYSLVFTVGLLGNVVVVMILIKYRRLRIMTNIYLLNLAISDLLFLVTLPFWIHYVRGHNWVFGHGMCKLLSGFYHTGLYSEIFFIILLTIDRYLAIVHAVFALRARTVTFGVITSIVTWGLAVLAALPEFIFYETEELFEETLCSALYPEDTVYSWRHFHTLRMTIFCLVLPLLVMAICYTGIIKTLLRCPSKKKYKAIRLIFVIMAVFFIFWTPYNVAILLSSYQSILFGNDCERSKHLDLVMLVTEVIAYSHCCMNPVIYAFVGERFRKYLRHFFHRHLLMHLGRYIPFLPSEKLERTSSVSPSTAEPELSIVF
# Procedure, shortened: (§1)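 Whole-cell radioligand binding on CHO cells expressing CCR1 ([125I]RANTES), CCR3 ([125I]eotaxin) or CCR4 ([125I]TARC). Cells were seeded and cultured 24 h at 37 °C. Binding ran in Ham's F-12 with 20 mM Hepes and 0.5% BSA, pH 7.2, at room temperature for 40 min with graded compound. After a cold-PBS wash, cell-bound radioactivity was counted. Means ± SEM of ≥3 separate experiments.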
# [3] = target: T2, C-C chemokine receptor type 1 (Homo sapiens, UniProt P32246); experiment: Inhibitory effect on the binding of [125I]RANTES to C-C chemokine receptor type 1-expressing CHO cells; format: cell-based; procedure, shortened: as §1
# T2 sequence (P32246 whole entry): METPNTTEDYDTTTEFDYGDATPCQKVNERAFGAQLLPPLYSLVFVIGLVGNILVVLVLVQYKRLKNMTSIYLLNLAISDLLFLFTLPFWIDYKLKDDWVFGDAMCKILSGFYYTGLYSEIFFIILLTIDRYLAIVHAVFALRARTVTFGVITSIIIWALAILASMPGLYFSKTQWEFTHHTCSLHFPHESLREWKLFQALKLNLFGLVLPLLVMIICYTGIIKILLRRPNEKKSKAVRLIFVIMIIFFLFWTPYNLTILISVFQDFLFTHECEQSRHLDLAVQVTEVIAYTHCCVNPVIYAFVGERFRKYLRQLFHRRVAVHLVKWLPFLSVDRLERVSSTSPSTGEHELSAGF
# [4] = target: C-C chemokine receptor type 2 (Homo sapiens, UniProt P41597); experiment: Inhibitory effect on the binding of [125I]- MCP-1 to C-C chemokine receptor type 2-expressing CHO cells; format: cell-based
# Chain of C-C chemokine receptor type 2 (P41597 whole entry): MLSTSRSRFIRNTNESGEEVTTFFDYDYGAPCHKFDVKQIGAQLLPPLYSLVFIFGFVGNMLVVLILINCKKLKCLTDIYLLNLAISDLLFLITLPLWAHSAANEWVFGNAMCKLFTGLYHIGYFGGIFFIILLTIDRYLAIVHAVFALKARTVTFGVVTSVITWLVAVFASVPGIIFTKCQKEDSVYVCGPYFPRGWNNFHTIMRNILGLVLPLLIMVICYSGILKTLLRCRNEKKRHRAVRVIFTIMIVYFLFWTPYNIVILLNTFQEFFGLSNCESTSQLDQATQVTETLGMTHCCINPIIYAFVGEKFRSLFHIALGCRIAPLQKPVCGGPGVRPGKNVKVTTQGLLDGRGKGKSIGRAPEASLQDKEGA
# Procedure, shortened: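 CCR2b-expressing CHO cells (5 × 10⁴ cells/100 μL) cultured 24 h at 37 °C. Medium replaced with binding buffer: Ham's F-12, 20 mM Hepes, 0.5% BSA, pH 7.2. [125I]MCP-1 binding run at room temperature for 40 min with graded test-compound concentrations. Free ligand washed off with cold PBS; cell-associated radioactivity counted by scintillation.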
# [5] = target: T3, C-C chemokine receptor type 4 (Homo sapiens, UniProt P51679); experiment: Inhibitory effect on the binding of [125I]TARC to C-C chemokine receptor type 4-expressing CHO cells; format: cell-based; procedure, shortened: as §1
# T3 sequence (P51679 whole entry): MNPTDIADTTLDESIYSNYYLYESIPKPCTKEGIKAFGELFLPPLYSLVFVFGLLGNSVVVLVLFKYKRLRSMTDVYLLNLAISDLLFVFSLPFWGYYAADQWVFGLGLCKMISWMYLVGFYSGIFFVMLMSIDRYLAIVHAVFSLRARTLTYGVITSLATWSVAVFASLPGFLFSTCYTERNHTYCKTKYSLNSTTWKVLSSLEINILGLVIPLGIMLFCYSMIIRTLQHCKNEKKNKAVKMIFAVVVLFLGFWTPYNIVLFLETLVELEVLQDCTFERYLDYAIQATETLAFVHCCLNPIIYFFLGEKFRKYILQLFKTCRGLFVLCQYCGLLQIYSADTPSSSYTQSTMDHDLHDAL
# [6] = Inhibitory effects on HIV-1 (Ba-L) replication was evaluated in MAGI-CCR5 cells; format: functional, cell-based; conditions: Homo sapiens
# [7] = system: Human immunodeficiency virus 1; experiment: Inhibitory effects on HIV-1 (Ba-L) replication was evaluated in PBMCs; format: functional, organism-based
# Chain of C-C chemokine receptor type 5 (P51681 whole entry): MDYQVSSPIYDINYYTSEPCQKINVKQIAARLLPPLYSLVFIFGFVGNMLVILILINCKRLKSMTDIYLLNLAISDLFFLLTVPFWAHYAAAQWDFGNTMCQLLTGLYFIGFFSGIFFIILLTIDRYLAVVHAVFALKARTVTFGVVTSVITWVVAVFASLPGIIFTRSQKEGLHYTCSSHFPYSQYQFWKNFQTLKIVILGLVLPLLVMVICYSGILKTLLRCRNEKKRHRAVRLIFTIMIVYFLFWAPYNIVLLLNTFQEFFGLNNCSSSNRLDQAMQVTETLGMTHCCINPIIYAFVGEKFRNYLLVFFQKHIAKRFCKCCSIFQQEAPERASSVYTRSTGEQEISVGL
Compound,IC50 [1] [nM],further results
CCOc1ccc(-c2ccc3c(c2)C=C(C(=O)Nc2ccc(C[N+](C)(C)C4CCOCC4)cc2)CCO3)cc1,1.8,–
C[N+](C)(Cc1ccc(NC(=O)C2=Cc3cc(-c4ccc(C(F)(F)F)cc4)ccc3OCC2)cc1)C1CCOCC1,1.5,–
Cc1ccc(-c2ccc3c(c2)C=C(C(=O)Nc2ccc(C[N+](C)(C)C4CCSCC4)cc2)CCO3)cc1,3.1,–
Cc1ccc(-c2ccc3c(c2)C=C(C(=O)Nc2ccc(C[N+]4(C)CCCCC4)cc2)CCO3)cc1,43,–
C[N+](C)(Cc1ccc(NC(=O)C2=Cc3cc(-c4ccc(N5CCCC5)cc4)ccc3CCC2)cc1)C1CCOCC1,3.8,–
CCCC[P+](CCCC)(CCCC)Cc1ccc(NC(=O)/C=C/c2cccc(-c3ccc(C)cc3)c2)cc1,620,–
Cc1ccc(-c2ccc3c(c2)C=C(C(=O)Nc2ccc(C[N+](C)(C)C4CCC(=O)CC4)cc2)CCO3)cc1,4.5,–
Cc1ccc(-c2ccc3c(c2)C=C(C(=O)Nc2ccc(C[N+](C)(C)C4CCOCC4)cc2)CCC3)cc1 [listing 2 of 2 here],1.8,–
Cc1ccc(-c2ccc3c(c2)C=C(C(=O)Nc2ccc(C[N+]4(C)CCCCC4)cc2)CO3)cc1,660,–
Cc1ccc(-c2cccc(/C=C/C(=O)Nc3ccc(C[N+]4(C)CCCCC4)cc3)c2)cc1,570,–

# Further molecules by falling IC50 [1], results first:
IC50 [1] [nM],Compound,further results
3200,Cc1cccc[n+]1Cc1ccc(NC(=O)C2=Cc3cc(-c4ccccc4)ccc3CC2)cc1,–
1200,C[N+]1(Cc2ccc(NC(=O)C3=Cc4cc(-c5ccccc5)ccc4CC3)cc2)CCOCC1,–
1100,C[N+]1(CCc2ccc(NC(=O)C3=Cc4cc(-c5ccccc5)ccc4CC3)cc2)CCCCC1,–
840,CC[N+](CC)(CC)Cc1ccc(NC(=O)C2=Cc3cc(-c4ccccc4)ccc3CC2)cc1,–
430,C[N+]1(Cc2ccc(NC(=O)C3=Cc4cc(-c5ccccc5)ccc4CC3)cc2)CCCC1,–
390,C[N+]1(Cc2ccc(NC(=O)C3=Cc4cc(-c5ccccc5)ccc4CC3)cc2)CCCCC1,–
380,C[N+]1(Cc2ccc(NC(=O)C3=Cc4cc(-c5ccccc5)ccc4CC3)cc2)CCCCCC1,–
240,Cc1ccc(-c2ccc3c(c2)C=C(C(=O)Nc2ccc(C[N+]4(C)CCCCC4)cc2)CC3)cc1,–
110,Cc1ccc(-c2ccc3c(c2)C=C(C(=O)Nc2ccc(CC[N+]4(C)CCCCC4)cc2)CCO3)cc1,–
25,Cc1ccc(-c2ccc3c(c2)C=C(C(=O)Nc2ccc(C[N+]4(C)CCCCC4)cc2)CCC3)cc1,–
6.8,Cc1ccc(-c2ccc3c(c2)C=C(C(=O)Nc2ccc(C[N+](C)(C)CCCO)cc2)CCO3)cc1,–
3.3,CCC(CC)[N+](C)(C)Cc1ccc(NC(=O)C2=Cc3cc(-c4ccc(C)cc4)ccc3OCC2)cc1,–
2.2,C[N+](C)(Cc1ccc(NC(=O)C2=Cc3cc(-c4ccc(N5CCCCC5)cc4)ccc3CCC2)cc1)C1CCOCC1,–
1.4,Cc1ccc(-c2ccc3c(c2)C=C(C(=O)Nc2ccc(C[N+](C)(C)C4CCOCC4)cc2)CCO3)cc1,–
1.4,Cc1ccc(-c2ccc3c(c2)C=C(C(=O)Nc2ccc(C[N+](C)(C)C4CCOCC4)cc2)CCC3)cc1 [listing 1 of 2 here],IC50 [2]: > 10000 nM; IC50 [3]: > 10000 nM; IC50 [4]: 27 nM; IC50 [5]: > 10000 nM; EC50 [6]: 1.2 nM; EC50 [7]: 3.7 nM
